Measurements reported in ChEMBL document CHEMBL1152208, “The discovery of biaryl carboxamides as novel small molecule agonists of the motilin receptor” (Bioorg Med Chem Lett, 2008).

Tests used:
[1] = target: T1, Motilin receptor (Homo sapiens, UniProt O43193); assay: Agonist activity at human recombinant motilin receptor expressed in HEK293 cells by FLIPR assay; assay type: functional, cell-based
Method in brief: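 HEK293 cells stably expressing human motilin receptor, seeded on poly-lysine plates 24 h before assay. Loaded with Fluo-4-AM (final) and 1 mM probenecid (final) in HEPES-buffered saline with 0.1% BSA for 1 h at 25 °C, washed, rested 20 min at 25 °C. Fluorescence change followed for 2 min after compound addition. Peak change over baseline was fitted with a 4-parameter logistic to give pEC50. Mean of at least three independent experiments (n = 2 for some).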

[2] = system: Liver microsomes; assay: Intrinsic clearance in rat liver microsome; assay type: ADME
[3] = system: Liver microsomes; assay: Intrinsic clearance in human liver microsome; assay type: ADME
[4] = target: Cytochrome P450 2D6 (Homo sapiens, UniProt P10635); assay: Inhibition of CYP2D6; assay type: ADME
Cytochrome P450 2D6, sequence (P10635 whole entry): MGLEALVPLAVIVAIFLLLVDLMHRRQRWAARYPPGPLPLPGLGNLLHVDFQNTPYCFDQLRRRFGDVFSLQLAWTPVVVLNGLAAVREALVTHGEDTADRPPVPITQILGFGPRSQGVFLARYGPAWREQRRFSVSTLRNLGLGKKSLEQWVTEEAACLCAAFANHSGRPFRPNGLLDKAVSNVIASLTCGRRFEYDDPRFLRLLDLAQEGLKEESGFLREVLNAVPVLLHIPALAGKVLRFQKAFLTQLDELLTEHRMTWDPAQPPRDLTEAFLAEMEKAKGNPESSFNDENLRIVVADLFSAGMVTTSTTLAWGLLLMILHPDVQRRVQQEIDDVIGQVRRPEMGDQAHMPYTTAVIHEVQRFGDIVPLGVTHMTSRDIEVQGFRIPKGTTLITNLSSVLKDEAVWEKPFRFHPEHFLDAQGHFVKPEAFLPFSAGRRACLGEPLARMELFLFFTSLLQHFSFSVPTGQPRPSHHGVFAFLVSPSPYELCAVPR

[5] = system: Stomach; assay: Potentiation of electrical field stimulation-induced contraction in New Zealand white rabbit gastric antrum at 1.5 uM; assay type: functional; settings: Oryctolagus cuniculus
[6] = target: T2, Cytochrome P450 3A4 (Homo sapiens, UniProt P08684); assay: Inhibition of CYP3A4 using diethoxyfluorescein substrate; assay type: ADME
T2 sequence (P08684 whole entry): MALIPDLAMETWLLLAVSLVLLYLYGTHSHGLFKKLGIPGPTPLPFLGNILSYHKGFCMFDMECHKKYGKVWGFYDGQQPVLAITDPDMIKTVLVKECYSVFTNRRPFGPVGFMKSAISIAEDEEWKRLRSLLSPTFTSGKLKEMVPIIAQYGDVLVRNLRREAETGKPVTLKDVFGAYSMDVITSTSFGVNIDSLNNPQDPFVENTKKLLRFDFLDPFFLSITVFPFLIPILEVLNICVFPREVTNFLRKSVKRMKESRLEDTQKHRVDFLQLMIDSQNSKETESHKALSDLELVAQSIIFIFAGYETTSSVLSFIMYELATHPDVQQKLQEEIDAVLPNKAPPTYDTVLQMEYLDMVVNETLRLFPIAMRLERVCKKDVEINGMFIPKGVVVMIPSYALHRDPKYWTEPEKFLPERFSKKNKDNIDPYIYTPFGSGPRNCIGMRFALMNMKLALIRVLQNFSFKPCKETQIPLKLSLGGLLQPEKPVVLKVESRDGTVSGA

[7] = target: T2, Cytochrome P450 3A4; assay: Inhibition of CYP3A4 using phenyl-piperazinyl-methyl-benzyl-resofurin substrate; assay type: ADME
[8] = target: Cytochrome P450 2C9 (Homo sapiens, UniProt P11712); assay: Inhibition of CYP2C9; assay type: ADME
Cytochrome P450 2C9, sequence (P11712 whole entry): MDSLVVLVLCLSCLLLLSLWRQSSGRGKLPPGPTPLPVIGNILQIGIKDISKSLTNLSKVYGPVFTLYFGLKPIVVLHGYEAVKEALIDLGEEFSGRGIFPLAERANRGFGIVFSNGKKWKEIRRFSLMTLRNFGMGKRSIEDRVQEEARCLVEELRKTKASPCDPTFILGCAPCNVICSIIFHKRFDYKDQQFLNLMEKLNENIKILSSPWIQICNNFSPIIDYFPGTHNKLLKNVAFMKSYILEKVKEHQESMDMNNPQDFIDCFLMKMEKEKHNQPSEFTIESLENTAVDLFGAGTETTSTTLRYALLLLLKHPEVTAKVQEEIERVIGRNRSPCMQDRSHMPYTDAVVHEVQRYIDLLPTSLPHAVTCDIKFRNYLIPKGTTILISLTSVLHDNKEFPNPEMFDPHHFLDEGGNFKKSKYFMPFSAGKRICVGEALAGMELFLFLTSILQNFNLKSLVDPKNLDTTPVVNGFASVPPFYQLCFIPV

[9] = Clearance in rat; assay type: ADME, organism-based; settings: in vivo
[10] = system: Stomach; assay: Potentiation of electrical field stimulation-induced contraction in New Zealand white rabbit gastric antrum at 3 uM; assay type: functional; settings: Oryctolagus cuniculus
[11] = target: Growth hormone secretagogue receptor type 1 (Homo sapiens, UniProt Q92847); assay: Inhibition of human Ghrelin receptor
Growth hormone secretagogue receptor type 1, sequence (Q92847 whole entry): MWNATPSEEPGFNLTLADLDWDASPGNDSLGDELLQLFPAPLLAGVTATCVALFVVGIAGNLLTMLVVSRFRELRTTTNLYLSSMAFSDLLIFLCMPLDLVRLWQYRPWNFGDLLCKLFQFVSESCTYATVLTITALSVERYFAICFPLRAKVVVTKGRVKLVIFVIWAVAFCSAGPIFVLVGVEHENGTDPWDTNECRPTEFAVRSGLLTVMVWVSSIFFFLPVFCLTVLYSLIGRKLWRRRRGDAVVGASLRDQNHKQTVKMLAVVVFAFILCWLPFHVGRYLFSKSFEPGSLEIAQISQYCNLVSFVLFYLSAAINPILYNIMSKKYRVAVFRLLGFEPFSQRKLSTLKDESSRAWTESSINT

[12] = system: Stomach; assay: Potentiation of electrical field stimulation-induced contraction in New Zealand white rabbit gastric antrum at 0.3 uM; assay type: functional; settings: Oryctolagus cuniculus
[13] = target: T3, Cytochrome P450 1A2 (Homo sapiens, UniProt P05177); assay: Inhibition of CYP1A2; assay type: ADME
T3 sequence (P05177 whole entry): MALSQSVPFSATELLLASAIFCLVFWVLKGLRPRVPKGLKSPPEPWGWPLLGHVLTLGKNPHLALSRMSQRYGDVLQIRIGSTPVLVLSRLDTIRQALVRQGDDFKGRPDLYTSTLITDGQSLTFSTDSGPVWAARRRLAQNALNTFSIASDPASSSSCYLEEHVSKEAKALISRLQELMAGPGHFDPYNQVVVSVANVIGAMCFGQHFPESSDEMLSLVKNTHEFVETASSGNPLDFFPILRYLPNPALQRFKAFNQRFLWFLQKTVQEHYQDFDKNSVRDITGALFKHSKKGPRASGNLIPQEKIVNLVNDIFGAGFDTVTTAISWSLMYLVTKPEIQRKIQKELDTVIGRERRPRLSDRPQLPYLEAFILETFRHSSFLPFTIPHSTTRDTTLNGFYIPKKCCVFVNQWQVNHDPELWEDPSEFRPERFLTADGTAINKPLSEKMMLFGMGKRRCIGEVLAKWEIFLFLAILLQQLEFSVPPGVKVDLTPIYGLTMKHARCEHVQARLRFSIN

[14] = Distribution coefficient, log D at pH 7.4; assay type: physicochemical; settings: octanol/water
[15] = Oral bioavailability in rat; assay type: ADME, organism-based; settings: in vivo
[16] = target: Cytochrome P450 2C19 (Homo sapiens, UniProt P33261); assay: Inhibition of CYP2C19; assay type: ADME
Cytochrome P450 2C19, sequence (P33261 whole entry): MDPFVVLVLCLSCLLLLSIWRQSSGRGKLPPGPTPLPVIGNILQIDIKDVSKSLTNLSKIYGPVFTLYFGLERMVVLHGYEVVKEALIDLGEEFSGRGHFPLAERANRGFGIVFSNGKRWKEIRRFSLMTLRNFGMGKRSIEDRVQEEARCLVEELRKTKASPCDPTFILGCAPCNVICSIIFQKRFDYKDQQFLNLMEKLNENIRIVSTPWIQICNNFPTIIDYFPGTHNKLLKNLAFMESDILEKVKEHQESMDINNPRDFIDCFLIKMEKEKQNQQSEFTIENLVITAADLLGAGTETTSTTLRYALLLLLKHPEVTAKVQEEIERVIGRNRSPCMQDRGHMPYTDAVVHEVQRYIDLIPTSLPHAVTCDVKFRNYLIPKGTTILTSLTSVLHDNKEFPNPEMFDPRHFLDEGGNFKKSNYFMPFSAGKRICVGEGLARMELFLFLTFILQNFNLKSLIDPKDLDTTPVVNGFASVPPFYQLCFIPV

[17] = system: Stomach; assay: Potentiation of electrical field stimulation-induced contraction in New Zealand white rabbit gastric antrum at 1 uM; assay type: functional; settings: Oryctolagus cuniculus
[18] = system: Stomach; assay: Potentiation of electrical field stimulation-induced contraction in New Zealand white rabbit gastric antrum at 10 uM; assay type: functional; settings: Oryctolagus cuniculus
[19] = target: T1, Motilin receptor; assay: Agonist activity at human recombinant motilin receptor expressed in CHO cells by FLIPR assay; assay type: functional, cell-based
[20] = Aqueous solubility of the compound; assay type: physicochemical
[21] = target: Voltage-gated inwardly rectifying potassium channel KCNH2 (Homo sapiens, UniProt Q12809); assay: Inhibition of human ERG binding
Voltage-gated inwardly rectifying potassium channel KCNH2, sequence (Q12809 whole entry): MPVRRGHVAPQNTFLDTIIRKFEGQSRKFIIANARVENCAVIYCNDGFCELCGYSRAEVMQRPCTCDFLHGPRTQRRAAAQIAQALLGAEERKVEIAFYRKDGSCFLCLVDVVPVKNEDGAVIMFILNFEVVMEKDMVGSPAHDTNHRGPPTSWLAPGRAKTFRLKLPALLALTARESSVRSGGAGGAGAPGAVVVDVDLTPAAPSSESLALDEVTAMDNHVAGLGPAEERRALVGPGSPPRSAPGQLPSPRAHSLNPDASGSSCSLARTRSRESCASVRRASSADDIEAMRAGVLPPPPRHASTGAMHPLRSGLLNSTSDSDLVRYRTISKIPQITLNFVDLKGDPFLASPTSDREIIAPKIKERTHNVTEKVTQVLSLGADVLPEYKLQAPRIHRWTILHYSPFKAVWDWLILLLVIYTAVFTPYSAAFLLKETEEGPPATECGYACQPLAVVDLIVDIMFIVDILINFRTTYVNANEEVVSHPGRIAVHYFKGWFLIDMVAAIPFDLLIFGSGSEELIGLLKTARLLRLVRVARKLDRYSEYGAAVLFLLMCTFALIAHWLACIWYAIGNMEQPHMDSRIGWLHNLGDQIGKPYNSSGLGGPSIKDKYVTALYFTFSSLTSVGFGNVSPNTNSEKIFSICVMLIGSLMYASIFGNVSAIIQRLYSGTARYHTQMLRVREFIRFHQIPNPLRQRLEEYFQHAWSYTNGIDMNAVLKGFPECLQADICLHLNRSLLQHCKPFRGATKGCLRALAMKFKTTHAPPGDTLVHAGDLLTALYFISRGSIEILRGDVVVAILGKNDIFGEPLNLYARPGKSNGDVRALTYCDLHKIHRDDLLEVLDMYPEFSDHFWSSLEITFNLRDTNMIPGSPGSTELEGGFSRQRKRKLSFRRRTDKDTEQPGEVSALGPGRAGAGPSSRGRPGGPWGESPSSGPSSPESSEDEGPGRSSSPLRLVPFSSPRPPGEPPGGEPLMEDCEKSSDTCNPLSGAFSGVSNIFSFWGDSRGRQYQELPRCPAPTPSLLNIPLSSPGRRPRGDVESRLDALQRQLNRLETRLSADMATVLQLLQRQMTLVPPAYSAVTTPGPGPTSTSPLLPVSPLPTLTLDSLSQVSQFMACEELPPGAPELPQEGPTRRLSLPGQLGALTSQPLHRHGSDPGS

[22] = Oral bioavailability in dog; assay type: ADME, organism-based, Canis lupus familiaris; settings: in vivo
[23] = Clearance in dog; assay type: ADME, organism-based, Canis lupus familiaris; settings: in vivo

T1 sequence (O43193 whole entry): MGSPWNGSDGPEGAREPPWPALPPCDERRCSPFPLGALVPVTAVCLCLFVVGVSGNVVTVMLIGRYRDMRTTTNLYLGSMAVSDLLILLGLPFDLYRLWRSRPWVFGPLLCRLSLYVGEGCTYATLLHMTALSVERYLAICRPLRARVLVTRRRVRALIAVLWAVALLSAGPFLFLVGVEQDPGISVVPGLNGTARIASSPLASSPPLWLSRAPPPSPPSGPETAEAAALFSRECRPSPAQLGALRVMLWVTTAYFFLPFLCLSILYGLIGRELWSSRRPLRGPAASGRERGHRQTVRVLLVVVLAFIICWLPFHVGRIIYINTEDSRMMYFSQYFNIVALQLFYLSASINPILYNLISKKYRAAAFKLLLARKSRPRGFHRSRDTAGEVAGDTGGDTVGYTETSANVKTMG

SMILES | EC50 [1] [nM] | CL [2] [mL/min/g] | CL [3] [mL/min/g] | IC50 [6] [nM] | IC50 [7] [nM] | further results
C[C@@H]1CN(Cc2cnc(-c3ccccc3C(=O)N3CCC(Nc4ccc(F)cc4)CC3)s2)C[C@H](C)N1 | 398 | – | – | – | – | –
C[C@@H]1CN(Cc2ccc(-c3cccnc3C(=O)N3CCC(Nc4cccc(F)c4)CC3)cc2F)C[C@H](C)N1 | 10 | 12 | 9.4 | – | – | –
C[C@@H]1CN(Cc2ccc(-n3ccnc3C(=O)N3CCC(Nc4cccc(F)c4)CC3)cc2)C[C@H](C)N1 | 15.8 | 4.1 | 3.4 | 58000 | 46000 | IC50 [4]: 29000 nM; Emax at 1.5 µM [5]: 302%; IC50 [8]: > 100000 nM; clearance [9]: 61 mL/min/kg; Emax at 3 µM [10]: 224%; EC50 [11]: 501 nM; Emax at 0.3 µM [12]: 73%; IC50 [13]: 74000 nM; logD [14]: 0.82; bioavailability [15]: 17%; IC50 [16]: > 100000 nM
C[C@@H]1CN(Cc2ccc(-c3ccccc3CN(C)C(=O)Cc3cccc(Cl)c3)cc2)C[C@H](C)N1 | 79.4 | 17 | 20 | 1400 | 1500 | –
C[C@@H]1CN(Cc2ccc(-c3ccccc3C(=O)N3CCC(Nc4ccc(F)cc4)CC3)cc2)C[C@H](C)N1 | 2.51 | – | – | – | – | –
C[C@@H]1CN(Cc2ccc(N3CCCC3C(=O)N3CCC(Nc4cccc(F)c4)CC3)cc2)C[C@H](C)N1 (some centres undefined) | 2510 | – | – | – | – | –
C[C@@H]1CN(Cc2ccc(-c3ccccc3CN(C)C(=O)Cc3ccc(F)cc3)cc2)C[C@H](C)N1 | 50.1 | – | – | – | – | –
C[C@@H]1CN(Cc2ccc(-c3cccnc3C(=O)N3CCC(Nc4ccccc4C#N)CC3)cc2)C[C@H](C)N1 | 794 | – | – | – | – | –
COc1cccc(CCN(Cc2ccccc2-c2ccc(CN3CCNCC3)cc2)C(=O)COc2ccccc2)c1 | 251 | – | – | – | – | –
CC[C@H]1OC(=O)[C@H](C)[C@@H](O[C@H]2C[C@@](C)(OC)[C@@H](O)[C@H](C)O2)[C@H](C)[C@@H](O[C@@H]2O[C@H](C)C[C@H](N(C)C)[C@H]2O)[C@](C)(O)C[C@@H](C)C(=O)[C@H](C)[C@@H](O)[C@]1(C)O [ERYTHROMYCIN] | – | – | – | – | – | Emax at 3 µM [10]: 490%; Emax at 1 µM [17]: 189%; Emax at 0.3 µM [12]: 69%; Emax at 10 µM [18]: 368%
C[C@@H]1CN(Cc2ccc(-c3ccccc3C(=O)N3CCC(Nc4ccccc4)CC3)cc2)C[C@H](C)N1 | 5.01 | 20 | 7 | 12000 | 17000 | –
C[C@@H]1CN(Cc2ccc(-c3ccccc3CN(C)C(=O)COc3ccccc3)cc2)C[C@H](C)N1 | 79.4 | 9.5 | 4.9 | 7000 | 24000 | –
C[C@@H]1CN(Cc2ccc(-c3cccnc3C(=O)N3CCC(Nc4ccc(C#N)cc4)CC3)cc2)C[C@H](C)N1 | 631 | – | – | – | – | –
COc1cccc(CCN(Cc2ccccc2-c2ccc(CN3C[C@@H](C)N[C@@H](C)C3)cc2)C(=O)NC2CCCCC2)c1 | 50.1 | 23 | > 50 | 200 | 400 | EC50 [19]: 10 nM
C[C@@H]1CN(Cc2ccc(-c3ccccc3CN(C)C(=O)COc3ccc(F)cc3)cc2)C[C@H](C)N1 | 31.6 | – | – | 6000 | 7300 | –
C[C@@H]1CN(Cc2ccc(-c3ccccc3C(=O)N3CCC(Cc4ccc(F)cc4)CC3)cc2)C[C@H](C)N1 | 10 | 7 | 29 | 600 | 500 | –
COCCCN(Cc1ccccc1-c1ccc(CN2CCNCC2)cc1)C(=O)COc1ccccc1 | 398 | – | – | – | – | –
C[C@@H]1CN(Cc2ccc(-c3ccccc3C(=O)N3CCC(NC(=O)c4ccc(F)cc4)CC3)cc2)C[C@H](C)N1 | > 10000 | – | – | – | – | –
C[C@@H]1CN(Cc2ccc(-c3ccccc3C(=O)N3CCC(Oc4ccc(F)cc4)CC3)cc2)C[C@H](C)N1 | 63.1 | – | – | – | – | –
C[C@@H]1CN(Cc2ccc(-c3cccnc3C(=O)N3CCC(Cc4ccc(F)cc4)CC3)cc2)C[C@H](C)N1 | 10 | 16 | 16 | 13000 | 5600 | –

SMILES | EC50 [1] [nM] | CL [2] [mL/min/g] | CL [3] [mL/min/g] | IC50 [6] [nM] | IC50 [7] [nM] | further results
C[C@@H]1CN(Cc2ccc(-n3ccnc3C(=O)N3CCC(Nc4cccc(F)c4)CC3)cc2)C[C@H](C)N1.Cl | – | – | – | – | – | solubility [20]: ≥ 500 µg/mL
C[C@@H]1CN(Cc2ccc(-c3cccnc3C(=O)N3CCC(Nc4cccc(F)c4)CC3)cc2)C[C@H](C)N1 | 6.31 | 6.5 | 4.4 | – | – | –
C[C@@H]1CN(Cc2ccc(-c3ccccc3CN(C)C(=O)CSc3ccccc3)cc2)C[C@H](C)N1 | 3.16 | – | – | – | – | –
C[C@@H]1CN(Cc2ccc(-c3ccccc3C(=O)N3CCC(Nc4ccc(F)cc4)CC3)nc2)C[C@H](C)N1 | > 10000 | – | – | – | – | –
C[C@@H]1CN(Cc2ccc(-c3cccnc3C(=O)N3CCC(Nc4ccc(F)cc4)CC3)cc2)C[C@H](C)N1 | 20 | 2.8 | 2.6 | > 100000 | > 100000 | IC50 [4]: 15000 nM; IC50 [8]: > 100000 nM; clearance [9]: 53 mL/min/kg; IC50 [21]: > 31600 nM; bioavailability [22]: 58%; Emax at 3 µM [10]: 343%; EC50 [11]: 100 nM; Emax at 1 µM [17]: 299%; Emax at 0.3 µM [12]: 168%; IC50 [13]: > 100000 nM; logD [14]: 0.72; bioavailability [15]: 13%; Emax at 10 µM [18]: 486%; clearance [23]: 19 mL/min/kg; IC50 [16]: > 100000 nM
C[C@@H]1CN(Cc2ccc(-c3ccccc3C(=O)N3CCC(C(=O)c4ccc(F)cc4)CC3)cc2)C[C@H](C)N1 | 63.1 | – | – | 4800 | 3600 | –
C[C@@H]1CN(Cc2ccc(-c3cccnc3C(=O)N3CCC(Nc4ccc(C(N)=O)cc4)CC3)cc2)C[C@H](C)N1 | 2510 | – | – | – | – | –
C[C@@H]1CN(Cc2ccc(-c3cccnc3C(=O)N3CCC(Nc4ccc(F)cc4)CC3)cc2)C[C@H](C)N1.Cl | – | – | – | – | – | solubility [20]: ≥ 1000 µg/mL
CC(C)CCC(=O)N(C)Cc1ccccc1-c1ccc(CN2C[C@@H](C)N[C@@H](C)C2)cc1 | 251 | – | – | – | – | –
C[C@@H]1CN(Cc2ccc(-c3cccnc3C(=O)N3CCC(Nc4ccc(F)cc4)CC3)cc2F)C[C@H](C)N1 | 3.98 | 6.5 | 5.5 | – | – | –
C[C@@H]1CN(Cc2ccc(-c3ccccc3C(=O)N3CCC(Nc4ccc(Cl)cc4)CC3)cc2)C[C@H](C)N1 | 50.1 | 33 | 8 | 5200 | 3500 | –
C[C@@H]1CN(Cc2ccc(-c3cccnc3C(=O)N3CCC(Nc4ccc(F)c(F)c4)CC3)cc2)C[C@H](C)N1 | 2 | 5.9 | 7 | – | – | –
COc1cc(-c2cccnc2C(=O)N2CCC(Nc3ccc(F)cc3)CC2)ccc1CN1C[C@@H](C)N[C@@H](C)C1 | 5.01 | 5.9 | 5.3 | – | – | –
Cc1cc(CC(=O)N(C)Cc2ccccc2-c2ccc(CN3C[C@@H](C)N[C@@H](C)C3)cc2)on1 | 1000 | 2.9 | 2.4 | 40000 | > 100000 | –
C[C@@H]1CN(Cc2ccc(-c3cccnc3C(=O)N3CCC(Nc4cccc(C#N)c4)CC3)cc2)C[C@H](C)N1 | 20 | 4.6 | 3.5 | – | – | –
COc1ccc(NC2CCN(C(=O)c3ncccc3-c3ccc(CN4C[C@@H](C)N[C@@H](C)C4)cc3)CC2)cc1 | 1000 | – | – | – | – | –
CCN(CCc1ccccc1)C(=O)c1ccccc1-c1ccc(CN2C[C@@H](C)N[C@@H](C)C2)cc1 | 7.94 | 26 | 40 | 900 | 1500 | –
Cc1ccc(S(=O)(=O)NCC(=O)N(C)Cc2ccccc2-c2ccc(CN3C[C@@H](C)N[C@@H](C)C3)cc2)cc1 | 20 | – | – | – | – | –
C[C@@H]1CN(Cc2ccc(-c3cccnc3C(=O)N3CCC(Nc4ccccc4F)CC3)cc2)C[C@H](C)N1 | 50.1 | – | – | – | – | –
C[C@@H]1CN(Cc2ccc(-c3ccccc3CN(C)C(=O)CS(=O)(=O)c3ccccc3)cc2)C[C@H](C)N1 | 10 | 4.3 | 6.8 | 3000 | 8900 | –
